Assay results: ChEMBL document CHEMBL1133729, “Design, synthesis, and structure-activity relationships of phthalimide-phenylpiperazines: a novel series of potent and selective alpha(1)(a)-adrenergic receptor antagonists” (J Med Chem, 2000)

Legend:
[1] = target: Histamine H1 receptor (Cavia porcellus) (UniProt P31389); test: Compound at 1 uM was tested for the inhibition of radioligand [3H]pyrilamine binding to central histamine H1 receptor in guinea pig brain
How it was run: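 Central H1 from guinea pig brain membranes; [3H]pyrilamine 25 °C for 60 min, pH 7.4 Tris-HCl/NaCl/EDTA buffer; 1 μM pyrilamine for nonspecific binding. Percent inhibition by compound at 1 μM, duplicate; filtered, scintillation counted.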

D(2) dopamine receptor = D(2) dopamine receptor (Homo sapiens, UniProt P14416); test: Compound at 1 uM was tested for the inhibition of radioligand [3H]spiperone binding to recombinant human Dopamine receptor D2L
Chain of D(2) dopamine receptor (P14416 whole entry): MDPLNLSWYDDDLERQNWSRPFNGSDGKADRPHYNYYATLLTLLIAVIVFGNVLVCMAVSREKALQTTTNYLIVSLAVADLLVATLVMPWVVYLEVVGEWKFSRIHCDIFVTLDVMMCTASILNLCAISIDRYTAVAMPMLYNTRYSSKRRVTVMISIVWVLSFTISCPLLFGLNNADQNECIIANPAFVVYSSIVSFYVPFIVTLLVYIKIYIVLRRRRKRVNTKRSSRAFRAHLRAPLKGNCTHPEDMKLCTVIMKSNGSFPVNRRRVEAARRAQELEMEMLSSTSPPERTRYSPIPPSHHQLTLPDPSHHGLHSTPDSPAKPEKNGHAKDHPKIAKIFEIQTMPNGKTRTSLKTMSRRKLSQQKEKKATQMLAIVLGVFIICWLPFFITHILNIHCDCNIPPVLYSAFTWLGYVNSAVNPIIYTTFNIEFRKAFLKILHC
How it was run: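 D2L (human, CHO-expressed) membranes; [3H]spiperone, 25 °C, 120 min; pH 7.4 Tris-HCl/NaCl/EDTA; nonspecific with 10 μM haloperidol. Compound at 1 μM, percent inhibition in duplicate; filtration, scintillation counting.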

[2] = target: Adrenergic receptors; alpha-1 A & B (Homo sapiens) (UniProt P35348+P35368); test: Ratio of binding affinity towards Alpha1b to Alpha-1A; assay type: protein assay
How it was run: (§1)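 Human α1a, α1b and α1d cDNAs transiently expressed in COS-1 cells (DEAE-dextran); membranes harvested 72 h post-transfection. Competition versus 50 pM [125I]HEAT (final), 0.1 pM–10 μM test compound in half-log steps, in TNE buffer pH 7.4. Membrane protein 0.1 μg (α1a, α1b) or 2.6 μg (α1d); 1 h at 25 °C. Filtration, scintillation counting; Ki = IC50/(1 + [L]/Kd). Ratios are subtype Ki over α1a Ki.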

[3] = target: T1, Alpha-1B adrenergic receptor (Homo sapiens, UniProt P35368); test: Binding affinity towards cloned human alpha-1B adrenergic receptor was determined using [125]-HEAT as radioligand; how it was run: as §1
T1 sequence (P35368 whole entry): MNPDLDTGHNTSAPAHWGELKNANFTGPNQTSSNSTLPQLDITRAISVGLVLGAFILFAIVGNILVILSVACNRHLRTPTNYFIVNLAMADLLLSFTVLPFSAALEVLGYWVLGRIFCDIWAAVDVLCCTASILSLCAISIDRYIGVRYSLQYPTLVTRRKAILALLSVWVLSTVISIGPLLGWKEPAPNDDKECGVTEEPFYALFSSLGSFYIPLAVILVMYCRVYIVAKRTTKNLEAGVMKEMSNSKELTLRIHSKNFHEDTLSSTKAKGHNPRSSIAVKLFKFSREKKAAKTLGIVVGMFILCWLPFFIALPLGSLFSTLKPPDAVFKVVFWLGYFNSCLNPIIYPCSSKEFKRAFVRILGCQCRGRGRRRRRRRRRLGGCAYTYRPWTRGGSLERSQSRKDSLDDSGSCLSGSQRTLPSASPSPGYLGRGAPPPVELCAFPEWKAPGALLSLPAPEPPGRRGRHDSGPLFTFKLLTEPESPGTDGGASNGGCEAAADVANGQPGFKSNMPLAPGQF

[4] = target: T2, Alpha-1D adrenergic receptor (Homo sapiens, UniProt P25100); test: Binding affinity towards cloned human alpha-1D adrenergic receptor was determined using [125]-HEAT as radioligand; how it was run: as §1
T2 sequence (P25100 whole entry): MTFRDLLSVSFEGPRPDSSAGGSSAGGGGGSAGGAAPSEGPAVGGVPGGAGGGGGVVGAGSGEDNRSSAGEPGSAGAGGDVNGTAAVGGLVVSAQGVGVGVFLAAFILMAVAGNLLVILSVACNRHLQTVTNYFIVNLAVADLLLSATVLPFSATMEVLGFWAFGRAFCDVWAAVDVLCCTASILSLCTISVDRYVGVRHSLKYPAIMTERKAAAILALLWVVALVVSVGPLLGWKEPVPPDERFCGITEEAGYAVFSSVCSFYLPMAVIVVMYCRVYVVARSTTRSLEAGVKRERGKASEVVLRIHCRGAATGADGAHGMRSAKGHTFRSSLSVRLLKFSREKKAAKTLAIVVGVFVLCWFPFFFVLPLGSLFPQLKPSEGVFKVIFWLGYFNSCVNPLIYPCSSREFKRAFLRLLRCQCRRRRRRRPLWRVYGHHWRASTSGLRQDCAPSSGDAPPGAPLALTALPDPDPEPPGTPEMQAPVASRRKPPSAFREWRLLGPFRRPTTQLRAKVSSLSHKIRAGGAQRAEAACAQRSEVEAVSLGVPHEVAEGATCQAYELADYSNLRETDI

[5] = target: T3, Alpha-2B adrenergic receptor (Rattus norvegicus) (UniProt P19328); test: Compound at 1 uM was tested for the inhibition of radioligand [3H]yohimbine binding to rat alpha-2B adrenergic receptor
T3 sequence (whole entry): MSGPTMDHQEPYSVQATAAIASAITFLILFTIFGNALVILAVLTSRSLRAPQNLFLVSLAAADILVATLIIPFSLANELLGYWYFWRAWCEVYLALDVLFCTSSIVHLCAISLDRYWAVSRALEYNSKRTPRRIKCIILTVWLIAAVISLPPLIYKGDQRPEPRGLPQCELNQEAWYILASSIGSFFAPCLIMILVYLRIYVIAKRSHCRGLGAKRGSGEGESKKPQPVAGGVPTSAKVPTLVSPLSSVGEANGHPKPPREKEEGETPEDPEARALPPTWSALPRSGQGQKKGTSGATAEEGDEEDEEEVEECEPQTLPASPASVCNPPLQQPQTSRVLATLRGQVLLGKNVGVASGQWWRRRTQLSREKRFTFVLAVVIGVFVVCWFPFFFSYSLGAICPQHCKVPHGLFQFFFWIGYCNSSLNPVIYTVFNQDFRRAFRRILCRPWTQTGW
How it was run: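 Rat kidney cortical membranes; [3H]yohimbine, 25 °C for 30 min, pH 7.4 Tris-HCl/NaCl/EDTA; 10 μM phentolamine for nonspecific binding. Percent inhibition at 1 μM compound, in duplicate; filtration, scintillation counting.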

Chain of Histamine H1 receptor (Cavia porcellus) (P31389 whole entry): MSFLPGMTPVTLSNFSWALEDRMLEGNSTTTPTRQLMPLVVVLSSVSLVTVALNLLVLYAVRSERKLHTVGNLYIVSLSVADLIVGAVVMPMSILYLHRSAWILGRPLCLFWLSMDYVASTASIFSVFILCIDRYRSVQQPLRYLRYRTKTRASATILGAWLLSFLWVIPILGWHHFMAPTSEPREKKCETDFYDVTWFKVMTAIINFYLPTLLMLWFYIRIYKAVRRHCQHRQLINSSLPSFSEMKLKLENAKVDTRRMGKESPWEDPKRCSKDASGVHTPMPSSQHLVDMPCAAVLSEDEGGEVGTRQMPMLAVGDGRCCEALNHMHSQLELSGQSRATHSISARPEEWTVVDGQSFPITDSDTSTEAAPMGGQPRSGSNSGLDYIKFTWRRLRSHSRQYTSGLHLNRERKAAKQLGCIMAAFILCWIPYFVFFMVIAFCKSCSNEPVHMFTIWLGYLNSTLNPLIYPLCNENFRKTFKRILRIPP

Row | SMILES | inhibition [1] [%] | inhibition (D(2) dopamine receptor) [%] | Ratio [2] | Ki [3] [nM] | Ki [4] [nM] | inhibition [5] [%]
1 | Cc1ccc(N2C(=O)c3ccc(C(=O)NCCCN4CCN(c5ccccc5OC(C)C)CC4)cc3C2=O)cc1 | 97 | 83 | > 12500 | > 2000 | 37 | 66
2 | Cc1ccc(N2C(=O)c3ccc(C(=O)NC[C@H](O)CN4CCN(c5ccccc5OC(C)C)CC4)cc3C2=O)cc1 | 93 | 68 | > 5690 | > 1650 | 54 | 75
3 | CC(C)Oc1ccccc1N1CCN(C[C@@H](O)CNC(=O)c2ccc3c(c2)C(=O)N(c2ccc(N(C)C)cc2)C3=O)CC1 | 88 | 71 | > 6060 | > 2000 | 52 | 73
4 | CCOc1ccccc1OCCN[C@H](C)Cc1ccc(OC)c(S(N)(=O)=O)c1 [TAMSULOSIN] | 18 | 53 | – | 1.92 | 0.18 | 86
5 | COc1ccc(N2C(=O)c3ccc(C(=O)NCCCN4CCN(c5ccccc5OC(C)C)CC4)cc3C2=O)cc1 | 97 | 83 | 3280 | 361 | 16 | 79

Further lines, results first:

Row | inhibition [1] [%] | inhibition (D(2) dopamine receptor) [%] | Ratio [2] | Ki [3] [nM] | Ki [4] [nM] | inhibition [5] [%] | SMILES
6 | 87 | 89 | 1180 | 482 | 22 | 78 | CC(C)Oc1ccccc1N1CCN(CCCNC(=O)c2ccc3c(c2)C(=O)N(c2cccc(F)c2)C3=O)CC1
7 | 95 | 55 | > 1960 | > 2000 | 190 | 70 | CC(C)Oc1ccccc1N1CCN(C[C@@H](O)CNC(=O)c2ccc3c(c2)C(=O)N(c2cccc(F)c2)C3=O)CC1
